According to ChEMBL document CHEMBL1130336, “Polyanion inhibitors of human immunodeficiency virus and other viruses. 6. Micelle-like anti-HIV polyanionic compounds based on a carbohydrate core” (J Med Chem, 1997):
pIC50: −log10 of the molar value.

Legend:
[1] = tested on: Vero; assay: Concentration required to reduce sindbis virus-inducted cytopathicity by 50% (Vero cells); format: functional, cell-based; conditions: Chlorocebus sabaeus
[2] = tested on: Vero; assay: Concentration required to reduce parainfluenza-3 virus-inducted cytopathicity by 50% (Vero cells); format: functional, cell-based; conditions: Chlorocebus sabaeus
[3] = tested on: HeLa; assay: Concentration required to cause a microscopically detectable alteration of normal Hela cell morphology; format: functional, cell-based; conditions: Homo sapiens
[4] = tested on: HEL; assay: Concentration required to inhibit HEL cell growth by 50%; format: functional, cell-based; conditions: Homo sapiens
[5] = tested on: Human immunodeficiency virus 1; assay: Concentration required to inhibit by 50% human immunodeficiency virus-1 induced syncytium formation upon coculturing persistently HIV-infected HUT-78 cells with MOLT-4 cells; format: functional, organism-based; conditions: Human immunodeficiency virus 1, MOLT-4
Outline: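 MOLT-4 (clone 8) cells at 1 × 10^6 cells/mL, cocultured with an equal number of persistently infected HUT-78/HIV-1 or HUT-78/HIV-2 cells across a range of compound concentrations. Giant cells were counted under the microscope after 24 h of cocultivation. The value is the concentration giving 50% inhibition of syncytium formation.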

[6] = tested on: Vero; assay: Concentration required to reduce Tacaribe virus-inducted cytopathicity by 50% (Vero cells); format: functional, cell-based; conditions: Chlorocebus sabaeus
[7] = tested on: E6SM; assay: Concentration required to reduce herpes simplex virus-1TK (KOS) inducted cytopathicity by 50% (E6SM cells); format: functional, cell-based; conditions: Homo sapiens
Outline: (§1)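 Virus was added in the presence of compound, and the cells were incubated until cytopathic effect was scored. The value is the concentration that reduces virus-induced CPE by 50%.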

[8] = tested on: Vero; assay: Concentration required to reduce Junin virus-inducted cytopathicity by 50% (Vero cells); format: functional, cell-based; conditions: Chlorocebus sabaeus
[9] = tested on: Vero; assay: Concentration required to reduce Coxsackie virus-inducted cytopathicity by 50% (Vero cells); format: functional, cell-based; conditions: Chlorocebus sabaeus
[10] = tested on: HEL; assay: Concentration required to reduce human cytomegalo virus(Davis) inducted cytopathicity by 50% (HEL cells); format: functional, cell-based; outline: as §1
[11] = tested on: E6SM; assay: Concentration required to cause a microscopically detectable alteration of normal E6SM cell morphology; format: functional, cell-based; conditions: Homo sapiens, read-out: IC50
Outline: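 Minimum cytotoxic concentration, read microscopically as the level that causes a detectable alteration of normal cell morphology.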

[12] = tested on: E6SM; assay: Concentration required to reduce herpes simplex virus-1TK( B2006) inducted cytopathicity by 50% (E6SM cells); format: functional, cell-based; conditions: Homo sapiens; outline: as §1
[13] = tested on: HeLa; assay: Concentration required to reduce polio-1 virus-inducted cytopathicity by 50% (HeLa cells); format: functional, cell-based; conditions: Homo sapiens
[14] = tested on: E6SM; assay: Concentration required to reduce herpes simplex virus-2(G) inducted cytopathicity by 50% (E6SM cells); format: functional, cell-based; conditions: Homo sapiens; outline: as §1
[15] = tested on: E6SM; assay: Concentration required to reduce herpes simplex virus-2(Lyons) inducted cytopathicity by 50% (E6SM cells); format: functional, cell-based; conditions: Homo sapiens; outline: as §1
[16] = tested on: MT4; assay: Concentration required to inhibit human immunodeficiency virus-1 induced cytopathicity in MT-4 cells by 50%; format: functional, cell-based
Outline: (§2)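 MT-4 cells infected with HIV-1 (strain HTLV-III_B/LAI) or HIV-2 (strain LAV_ROD). The end point is 50% inhibition of virus-induced cytopathicity.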

[17] = tested on: Vero; assay: Concentration required to reduce reovirus-1 inducted cytopathicity by 50% (Vero cells); format: functional, cell-based; conditions: Chlorocebus sabaeus
[18] = tested on: Vero; assay: Concentration required to cause a microscopically detectable alteration of normal Vero cell morphology; format: functional, cell-based; conditions: Chlorocebus sabaeus
[19] = tested on: CEM-4; assay: Concentration required to reduce the viability of uninfected CEM-4 cells by 50%; format: functional; conditions: Homo sapiens
Outline: (§3)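 Cytotoxicity in uninfected CEM-4 or MT-4 cells, measured as inhibition of cell growth. The value is the concentration that lowers viability by 50%.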

[20] = tested on: E6SM; assay: Concentration required to reduce herpes simplex virus-1TK (F) inducted cytopathicity by 50% (E6SM cells); format: functional, cell-based; conditions: Homo sapiens; outline: as §1
[21] = tested on: Vaccinia virus; assay: Concentration required to reduce vaccinia virus-inducted cytopathicity by 50% (E6SM cells); format: functional, organism-based, Orthopoxvirus vaccinia; conditions: Orthopoxvirus vaccinia, E6SM
[22] = tested on: E6SM; assay: Concentration required to reduce herpes simplex virus-1TK (McIntyre) inducted cytopathicity by 50% (E6SM cells); format: functional, cell-based; conditions: Homo sapiens; outline: as §1
[23] = tested on: Human immunodeficiency virus 2; assay: Concentration required to inhibit by 50% human immunodeficiency virus-2 induced syncytium formation upon coculturing persistently HIV-infected HUT-78 cells with MOLT-4 cells; conditions: HUT-78, MOLT-4
[24] = tested on: HeLa; assay: Concentration required to reduce vesicular stomatitis virus-inducted cytopathicity by 50% (HeLa cells); format: functional, cell-based; conditions: Homo sapiens
[25] = tested on: E6SM; assay: Concentration required to reduce herpes simplex virus-1TK (VMW1837) inducted cytopathicity by 50% (E6SM cells); format: functional, cell-based; conditions: Homo sapiens; outline: as §1
[26] = tested on: Vero; assay: Concentration required to reduce forest virus-inducted cytopathicity by 50% (Vero cells); format: functional, cell-based; conditions: Chlorocebus sabaeus
[27] = tested on: E6SM; assay: Concentration required to reduce herpes simplex virus-2(196) inducted cytopathicity by 50% (E6SM cells); format: functional, cell-based; conditions: Homo sapiens; outline: as §1
[28] = tested on: MT4; assay: Concentration required to reduce the viability of uninfected MT-4 cells by 50%; format: functional; conditions: Homo sapiens; outline: as §3
[29] = tested on: MT4; assay: Concentration required to inhibit human immunodeficiency virus-2 induced cytopathicity in MT-4 cells by 50%; format: functional, cell-based; outline: as §2
[30] = tested on: HeLa; assay: Concentration required to reduce Coxsackie virus-inducted cytopathicity by 50% (HeLa cells); format: functional, cell-based; conditions: Homo sapiens
[31] = tested on: CEM-4; assay: Inhibitory concentration required to inhibit HIV-induced cytopathicity in CEM-4 cells by 50%; format: functional, cell-based; conditions: Homo sapiens
Outline: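 CEM-4 cells infected with HIV-1 (strain HTLV-III_B/LAI). The end point is 50% inhibition of HIV-induced cytopathicity.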

[32] = tested on: HEL; assay: Concentration required to reduce human cytomegalo virus(AD-169) inducted cytopathicity by 50% (HEL cells); format: functional, cell-based; outline: as §1

**Q.** `O=C(O)CC(SCCCOC[C@H]1O[C@@](COCCCSC(CC(=O)O)C(=O)O)(O[C@H]2O[C@H](COCCCSC(CC(=O)O)C(=O)O)[C@@H](OCCCSC(CC(=O)O)C(=O)O)[C@H](OCCCSC(CC(=O)O)C(=O)O)[C@H]2OCCCSC(CC(=O)O)C(=O)O)[C@@H](OCCCSC(CC(=O)O)C(=O)O)[C@@H]1OCCCSC(CC(=O)O)C(=O)O)C(=O)O` (some centres not stated) was tested. Which pIC50 [1] did it give?
**A.** < 4.05

**Q.** What about the pIC50 [2] of the same compound?
**A.** < 4.05

**Q.** What about the pIC50 [3] of the same compound?
**A.** < 4.05

**Q.** And the pIC50 [4]?
**A.** < 4.66

**Q.** And the pIC50 [5]?
**A.** 4.65

**Q.** What about the pIC50 [6] of the same compound?
**A.** < 4.66

**Q.** What about the pIC50 [7] of the same compound?
**A.** < 3.74

**Q.** And the pIC50 [8]?
**A.** < 4.66

**Q.** What about the pIC50 [9] of the same compound?
**A.** < 4.05

**Q.** What about the pIC50 [10] of the same compound?
**A.** < 4.66

**Q.** What about the minimum cytotoxic concentration [11] of the same compound?
**A.** > 181 µM

**Q.** What about the pIC50 [12] of the same compound?
**A.** < 3.74

**Q.** What about the pIC50 [13] of the same compound?
**A.** < 4.05

**Q.** And the pIC50 [14]?
**A.** < 3.74

**Q.** And the pIC50 [15]?
**A.** < 3.87

**Q.** What about the pIC50 [16] of the same compound?
**A.** 6.74

**Q.** What about the pIC50 [17] of the same compound?
**A.** < 4.05

**Q.** What about the pIC50 [18] of the same compound?
**A.** < 4.05

**Q.** What about the CC50 [19] of the same compound?
**A.** > 45.1 µM

**Q.** And the pIC50 [20]?
**A.** < 3.74

**Q.** What about the pIC50 [21] of the same compound?
**A.** < 3.74

**Q.** What about the pIC50 [22] of the same compound?
**A.** < 3.74

**Q.** What about the pIC50 [23] of the same compound?
**A.** 4.65

**Q.** And the pIC50 [24]?
**A.** < 4.05

**Q.** And the pIC50 [25]?
**A.** < 3.74

**Q.** And the pIC50 [26]?
**A.** < 4.05

**Q.** What about the pIC50 [27] of the same compound?
**A.** < 3.74

**Q.** And the CC50 [28]?
**A.** > 113 µM

**Q.** And the pIC50 [29]?
**A.** 5.54

**Q.** And the pIC50 [30]?
**A.** < 4.05

**Q.** What about the pIC50 [31] of the same compound?
**A.** 5.52

**Q.** What about the pIC50 [32] of the same compound?
**A.** < 4.66
